Assay: Toxicity liver stage against HepG2, at 10uM
Format: cell-based
Set-up: test concentration 10 uM, cell line HepG2-A16-CD81EGFP
Conditions: human, HepG2-A16-CD81EGFP cells; read-out: INHIBITION
Outline: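 Uninfected HepG2-A16-CD81EGFP cells, 3 × 10^3 per well, 1536-well, plated on prespotted compound at 10 μM final, parasite-free screening media added to match infected plates; puromycin 10 μM positive, DMSO 0.5% negative; run in parallel with 48 h PbLuc assay at 37 °C, 5% CO2; viability by CellTiter-Glo luminescence, normalized to controls.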

| SMILES | cytotoxicity at 10 µM [%] |
| --- | --- |
| Cc1cccc(C)c1NC(=O)CC(CN1CCN(C)CC1)C(=O)O (stereo not drawn) | -3.68 |
| COc1ccc(C)cc1NC(=O)C1CSc2ncc(C)c(=O)n2C1 (stereo not drawn) | -1.99 |
| CC(C)NC(=O)N1CCC2(CC1)CCn1c(C3CC3)cnc12 | 2.04 |
| CC(C)CS(=O)(=O)N1CCC2(CC1)CCn1c(-c3cnn(C)c3)cnc12 | -131 |
| CC(C)c1cc2c(O)nc(CSCC(=O)NCc3ccncc3)nc2s1 | -6.18 |
| O=C(NCCN1CCCCC1)c1nc2ccccc2c(=O)[nH]1 | 10.5 |
| CCn1cc(CNC(=O)C(C)C)cn1 | 7.74 |
| COc1cccc(CNCc2ccccc2Cl)c1O | -13.2 |
| CN(C)S(=O)(=O)N1CCCC(c2nccnc2-c2cccc(Cl)c2)C1 (stereo not drawn) | 8.23 |
| CN1CCC(c2cccc(NCc3nccn3C)n2)CC1 | 8.28 |
| c1cc(CNc2ncc(-c3cnccn3)c([C@@H]3CCCO3)n2)ccn1 | 8.99 |
| O=C(N1CCOCC1)N1CCCC(c2ncncc2-c2ccncc2)C1 (stereo not drawn) | -25.9 |
| Cc1ccc(S(=O)(=O)N2C[C@H]3C[C@H](NC(=O)c4cc(C)no4)[C@H]3C2)cc1 | -11.2 |
| Cc1ccc2c(c1)C(=O)NCC1(CCN(C(=O)c3cc(C)no3)CC1)O2 | -20.8 |
| CSCC[C@H]1CN2CCC[C@H]2CN1Cc1cn(C)nc1C | -9.85 |
| CC(=O)N1CCCC(Cc2nccn2C)C1 (stereo not drawn) | -5.52 |
| CO[C@H]1CN(Cc2ccccc2F)C[C@@]12CCCO2 | -8.19 |
| C=C(C)CN(CC)S(=O)(=O)c1c(F)cc(NC(C)=O)cc1F | -47.1 |
| Cn1ccc(C(=O)Nc2nc(-c3ccc4c(c3)CCO4)cs2)cc1=O | -9.46 |
| COc1ccccc1NCC(=O)Nc1cnn(Cc2ccccn2)c1 | -0.53 |
| CC1c2cc(F)ccc2CCN1CCCS(=O)(=O)C(C)C (stereo not drawn) | 9.15 |

| SMILES | cytotoxicity at 10 µM [%] |
| --- | --- |
| CCNC(=O)C(C)NC(=O)Nc1ccccc1SCC (stereo not drawn) | -7.4 |
| CC(C)SCc1cccc(NC(=O)NC(C)c2nc[nH]n2)c1 (stereo not drawn) | -45.2 |
| CCC(C)NC(=O)Nc1cccc(OCC#N)c1 (stereo not drawn) | -0.146 |
| Cn1cc(C(=O)NCCCN2CCCCCC2=O)c(-c2cccnc2)n1 | -8.3 |
| Cc1cc(C(=O)Nc2ccc(CN3CCOCC3)cn2)n(C)n1 | 3.86 |
| O=C(NCCN1C(=O)CCC1=O)c1nc2ccccc2c(=O)[nH]1 | -8.99 |
| CCCc1noc(C(C)N2CCN(c3ccc(C#N)cn3)CC2)n1 (stereo not drawn) | -0.487 |
| OCCN1CCC(CNCc2ccc(N3CCCCC3)cc2)CC1 | -3 |
| CC(C)C(O)CNC(=O)Nc1ccc(F)c(Cl)c1 (stereo not drawn) | 5.6 |
| CCNC(=O)C1CCCN(C(=O)Nc2ccc3c(c2)CCCN3C)C1 (stereo not drawn) | 13.6 |
| CC(C)NC(=O)CN(C)C1CCN(c2ccc(C#N)cn2)CC1 | -16.1 |
| CCS(=O)(=O)NC1CCCN(c2ccc(F)cc2C)C1=O (stereo not drawn) | 3.93 |
| Cc1cc(CNC(=O)c2cccs2)ccc1S(C)(=O)=O | 3.38 |
| OCC(O)CSCc1cc(Cl)ccc1Cl (stereo not drawn) | -147 |
| COc1ccccc1CN(CC1CCCO1)C(=O)c1ccc(F)cn1 (stereo not drawn) | -3.85 |
| N#Cc1ccc(N2CCCN(CC(N)=O)CC2)cc1 | 3.11 |
| CC(C)N(Cc1cnn(C)c1)C(=O)c1ccnc(N(C)C)c1 | 10.6 |
| Cc1nsc(NC2CCOC3(CCCCC3)C2)n1 (stereo not drawn) | 5 |
| Cc1oc(C(=O)O)cc1S(=O)(=O)Nc1cccc(-c2nccs2)c1 | -1.01 |
| NC(=O)C1(CNCc2csc(-c3cccs3)n2)CCOCC1 | -19.3 |
| CCC(CC)CNC(=O)N(C)C(C)c1ccccn1 (stereo not drawn) | -6.2 |

| SMILES | cytotoxicity at 10 µM [%] |
| --- | --- |
| N#CCCN(C(=O)CN1CCCC1C1CCCCC1)c1ccccc1 (stereo not drawn) | -12.1 |
| COc1ccccc1OCC(=O)NS(=O)(=O)c1cc(F)ccc1F | -9.18 |
| COc1ccc(OCC(=O)NC(C)c2ccccc2)c(C(=O)O)c1 (stereo not drawn) | 2.4 |
| Cc1nc(CN2CCC(CNC(=O)Nc3ccccn3)CC2)oc1C | -3.5 |
| CN(Cc1cccc(F)c1)C(=O)CN1CCCC1CCc1ccccc1 (stereo not drawn) | -12 |
| O=C(NCCC1CCCO1)c1ccccc1N1CCOCC1 (stereo not drawn) | -10.8 |
| CC(NC(=O)c1nc(=O)[nH][nH]1)c1ccc(OCC2CC2)c(F)c1 (stereo not drawn) | -5.75 |
| CC1CN(CC(=O)NC(=O)NCc2ccccc2)CCO1 (stereo not drawn) | -7.07 |
| CCOCC(=O)N1CC[C@H]2O[C@@H](C)C[C@H]2C1 | -67.9 |
| COc1nn(C)c2c1CCCN(C(=O)c1cc[nH]n1)C2 | -5.2 |
| CC(C)Cc1n[nH]c(C2CC(=O)N(CC(C)C)C2)n1 (stereo not drawn) | 3.49 |
| CC(C)(C)c1ncc2c(n1)CN(C(=O)c1ccc(C#N)nc1)C2 | -6.39 |
| COc1ccc2c(c1)C(C(=O)NCCN1CCNC1=O)CC(=O)N2 (stereo not drawn) | -1.13 |
| c1cc(-c2nc3c(c(NCCc4c[nH]cn4)n2)CCNCC3)ccn1 | -146 |
| O=C(O)c1ccccc1C1CCN(C2Cc3ccccc3C2)C1 (stereo not drawn) | 12.7 |
| CN(Cc1ccc2nsnc2c1)C(=O)Cn1ncc(N(C)C)cc1=O | 3.67 |
| OC[C@H]1CN(Cc2c(Cl)cncc2Cl)C[C@H]1CN1CCCCCC1 | -112 |
| Nc1ccc(-c2ccc(F)cc2Cl)cn1 | -151 |
| CN(C)S(=O)(=O)NCc1cccnc1Oc1ccccc1F | 1.81 |
| COc1cccc2c1OCC(C(=O)N1CCN(C3CCSCC3)CC1)C2 (stereo not drawn) | -1.62 |
| CCc1nnc(CN(C)C[C@@H]2CCCN3CCCC[C@H]23)o1 | 1.52 |

| SMILES | cytotoxicity at 10 µM [%] |
| --- | --- |
| O=C(O)COc1ccc(Cl)cc1CN1CCC2(CCNCC2)CC1 | 6.45 |
| CN1C(=O)CC(C(=O)O)C12CCN(Cc1ccc(Cl)c(Cl)c1)CC2 (stereo not drawn) | 2.12 |
| CN(C)C(=O)c1noc2c1CN(C(=O)CCC1CCCCN1C)CC2 (stereo not drawn) | -2.74 |
| CCCN(C(=O)COC)c1nc2c(s1)CCc1c-2cnn1C | 5.15 |
| CC(C)c1nc2n(n1)CC(NCc1nc(-c3ccsc3)no1)CC2 (stereo not drawn) | -5.39 |
| Cn1cc(NC(=O)N2CCC(NS(C)(=O)=O)CC2)ccc1=O | -7.05 |
| Cc1nn(C)c(N(C)C)c1CNC1CCOc2c(F)cccc21 (stereo not drawn) | -13.9 |
| CS(=O)(=O)N1CCCCCC1C1CCN(c2ncccc2C#N)CC1 (stereo not drawn) | -3.2 |
| Cn1cc(CNC2CCCN(Cc3noc(C4CC4)n3)C2)cn1 (stereo not drawn) | -9.52 |
| COc1ccc2c(c1)CN(Cc1nc3c(cnn3C)c(=O)[nH]1)CC2 | -8.57 |
| c1cnn(-c2ccc(CN3CCOC(Cn4cncn4)C3)cc2)c1 (stereo not drawn) | -13.6 |
| c1ccc(-c2cnc(CN3CCCC3Cn3cncn3)o2)cc1 (stereo not drawn) | -5.82 |
| Cn1cc(C(=O)CC2CCCN2C(=O)c2n[nH]c3ccccc23)cn1 (stereo not drawn) | -0.842 |
| CC(c1nc(C2CC2)no1)N1CCN(Cc2ccccc2F)CC1 (stereo not drawn) | 1.03 |
| Cc1cc(C(F)(F)F)n2nc(C3CCCN3C3CCSCC3)cc2n1 (stereo not drawn) | 1.77 |
| CCO[C@@H]1CO[C@@]2(CCCN(Cc3scnc3C)C2)C1 | -9.06 |
| CN(C)C(=O)NCc1cc(=O)n2c(n1)CN(Cc1ccoc1)CCC2 | -99.3 |
| Cc1oncc1C(=O)N1CCC2(CCN(Cc3cccnc3)C2=O)C1 (stereo not drawn) | -144 |
| CC(=O)NCC(=O)N1Cc2nccn2CC(CN(C)C(C)C)C1 (stereo not drawn) | -75.7 |
| Cc1ccc(CN2Cc3c(C(=O)N(C)C)nn(C)c3C2)s1 | -12.6 |

Reference: ChEMBL document CHEMBL4513216, “Probing the Open Global Health Chemical Diversity Library for Multistage-Active Starting Points for Next-Generation Antimalarials” (ACS Infect Dis, 2020)
